Source: ChEMBL document CHEMBL2176931, “Plakilactones from the marine sponge Plakinastrella mamillaris. Discovery of a new class of marine ligands of peroxisome proliferator-activated receptor γ” (J Med Chem, 2012)
Activity calls are given as the source filed them. The calls are words filed in the database; no cut-off is given here.

Key:
[1] = biological target: T1, Peroxisome proliferator-activated receptor alpha (Homo sapiens) (UniProt Q07869); assay: Transactivation of GAL4-fused PPARalpha ligand binding domain transfected in human HepG2 cells at 10 uM after 18 hrs by luciferase reporter gene assay; assay type: cell-based
T1 sequence (whole entry): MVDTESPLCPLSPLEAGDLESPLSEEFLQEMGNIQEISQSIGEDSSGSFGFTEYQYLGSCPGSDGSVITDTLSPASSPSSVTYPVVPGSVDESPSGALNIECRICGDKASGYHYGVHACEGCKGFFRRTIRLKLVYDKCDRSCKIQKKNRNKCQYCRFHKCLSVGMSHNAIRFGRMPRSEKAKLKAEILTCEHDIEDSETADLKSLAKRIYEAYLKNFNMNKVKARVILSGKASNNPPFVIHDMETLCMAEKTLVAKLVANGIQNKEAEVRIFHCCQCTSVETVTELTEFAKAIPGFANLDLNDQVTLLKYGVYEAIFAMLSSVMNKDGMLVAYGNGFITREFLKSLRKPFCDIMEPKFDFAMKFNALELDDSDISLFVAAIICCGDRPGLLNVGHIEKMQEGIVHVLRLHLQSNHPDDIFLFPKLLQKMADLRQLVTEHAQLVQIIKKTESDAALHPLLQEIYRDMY

[2] = biological target: T2, Peroxisome proliferator-activated receptor delta (Homo sapiens) (UniProt Q03181); assay: Transactivation of GAL4-fused PPARbeta ligand binding domain transfected in human HepG2 cells at 10 uM after 18 hrs by luciferase reporter gene assay; assay type: cell-based
T2 sequence (whole entry): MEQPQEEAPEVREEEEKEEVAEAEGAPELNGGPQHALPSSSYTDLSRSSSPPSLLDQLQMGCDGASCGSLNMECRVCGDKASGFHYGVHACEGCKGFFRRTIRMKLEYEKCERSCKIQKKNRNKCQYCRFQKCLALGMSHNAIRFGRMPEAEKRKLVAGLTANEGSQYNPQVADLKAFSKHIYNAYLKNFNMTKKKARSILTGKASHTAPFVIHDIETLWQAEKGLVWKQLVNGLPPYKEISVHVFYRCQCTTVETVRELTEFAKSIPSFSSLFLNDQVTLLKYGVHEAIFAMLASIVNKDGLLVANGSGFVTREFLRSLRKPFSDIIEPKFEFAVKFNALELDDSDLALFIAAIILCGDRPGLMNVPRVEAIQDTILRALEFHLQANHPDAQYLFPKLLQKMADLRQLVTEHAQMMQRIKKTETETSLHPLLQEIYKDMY

[3] = biological target: T3, Peroxisome proliferator-activated receptor gamma (Homo sapiens) (UniProt P37231); assay: Antagonist activity at GAL4-fused PPARgamma ligand binding domain transfected in human HepG2 cells assessed as decrease in rosiglitazone-induced transactivation at 50 uM after 18 hrs by luciferase reporter gene assay; assay type: cell-based
T3 sequence (whole entry): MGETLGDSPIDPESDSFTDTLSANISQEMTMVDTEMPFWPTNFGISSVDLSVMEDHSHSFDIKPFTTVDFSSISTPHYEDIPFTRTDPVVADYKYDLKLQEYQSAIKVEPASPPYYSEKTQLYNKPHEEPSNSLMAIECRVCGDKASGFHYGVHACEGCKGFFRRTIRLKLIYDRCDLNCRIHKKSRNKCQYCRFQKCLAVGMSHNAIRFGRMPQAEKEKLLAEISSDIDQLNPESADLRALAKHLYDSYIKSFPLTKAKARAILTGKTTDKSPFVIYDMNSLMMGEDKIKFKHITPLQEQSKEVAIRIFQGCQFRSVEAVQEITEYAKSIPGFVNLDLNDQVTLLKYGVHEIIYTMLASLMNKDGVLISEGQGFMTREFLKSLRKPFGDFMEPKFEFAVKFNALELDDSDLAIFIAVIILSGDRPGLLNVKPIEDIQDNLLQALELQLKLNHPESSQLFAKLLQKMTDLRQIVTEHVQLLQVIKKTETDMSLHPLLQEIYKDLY

[4] = biological target: T3, Peroxisome proliferator-activated receptor gamma (Homo sapiens); assay: Covalent binding affinity to N-terminal His6-tagged PPARgamma ligand binding domain (195 to 477 amino acid residues) at 20 uM after 60 to 180 mins by RP-LC-MS analysis
How it was run: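 PPARγ-LBD (1 μM) incubated with compound (20 μM) in PBS pH 7.5 at 37 °C for 60 and 180 min; aliquots analysed by RP-LC-MS on C4 column, 20–70% aqueous acetonitrile gradient with 0.05% TFA/1% formic acid over 25 min, spectra m/z 1500–3000.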

[5] = biological target: T3, Peroxisome proliferator-activated receptor gamma (Homo sapiens); assay: Transactivation of GAL4-fused PPARgamma ligand binding domain transfected in human HepG2 cells at 10 uM after 18 hrs by luciferase reporter gene assay; assay type: cell-based
[6] = biological target: T3, Peroxisome proliferator-activated receptor gamma (Homo sapiens); assay: Transactivation of PPARgamma in human HepG2 cells assessed as induction of SCD1 mRNA expression at 10 uM after 18 hrs by RT-PCR analysis relative to untreated control; assay type: cell-based
How it was run: (§1)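 Serum-starved HepG2 cells (E-MEM, 10% FBS at maintenance, 37 °C) treated 18 h with 10 μM compound; total RNA by TRIzol, DNase I, random-primed RT; SYBR Green qPCR, 40 cycles; normalized to GAPDH, relative to untreated cells set to 1; triplicate, experiment repeated twice.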

[7] = biological target: T3, Peroxisome proliferator-activated receptor gamma (Homo sapiens); assay: Transactivation of PPARgamma in human HepG2 cells assessed as induction of PEPCK mRNA expression at 10 uM after 18 hrs by RT-PCR analysis relative to untreated control; assay type: cell-based; how it was run: as §1
[8] = biological target: T3, Peroxisome proliferator-activated receptor gamma (Homo sapiens); assay: (§2) Transactivation of GAL4-fused PPARgamma ligand binding domain transfected in human HepG2 cells by luciferase reporter gene assay; assay type: cell-based
How it was run: (§3)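 GAL4–PPARγ LBD luciferase transactivation in HepG2 cells; concentration–response at 1, 10 and 50 μM (rosiglitazone 10, 100, 500 nM); luciferase measured in cell extracts; relative EC50 estimated from curves; mean ± SE of three experiments.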

[9] = biological target: T4, Peroxisome proliferator-activated receptor gamma (Homo sapiens, UniProt P37231); assay: as §2; assay type: cell-based; how it was run: as §3
T4 sequence (P37231 whole entry): T3 sequence (whole entry)

[10] = biological target: T3, Peroxisome proliferator-activated receptor gamma (Homo sapiens); assay: Covalent binding affinity to N-terminal His6-tagged PPARgamma ligand binding domain (195 to 477 amino acid residues) by MALDI-MS and MALDI-MS/MS method
How it was run: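 Protein–ligand adduct digested with trypsin (E:S 1:100, 1 h, 37 °C), desalted on C18 ZIP-TIP, analysed by MALDI-MS in reflectron positive mode with α-cyano-4-hydroxycinnamic acid matrix, m/z 700–5000; peptide numbering per full-length PPARγ.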

[11] = biological target: T3, Peroxisome proliferator-activated receptor gamma (Homo sapiens); assay: Transactivation of PPARgamma in human HepG2 cells assessed as induction of CD36 mRNA expression at 10 uM after 18 hrs by RT-PCR analysis relative to untreated control; assay type: cell-based; how it was run: as §1
[12] = biological target: T3, Peroxisome proliferator-activated receptor gamma (Homo sapiens); assay: Transactivation of PPARgamma in human THP1 cells assessed as decrease in LPS-induced MCP1 mRNA expression at 10 uM preincubated for 3 hrs prior to LPS challenge measured after 18 hrs by RT-PCR analysis relative to untreated control; assay type: cell-based; conditions: THP-1
How it was run: (§4)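 Serum-starved THP-1 cells pretreated 3 h with 10 μM compound (rosiglitazone 100 nM reference), then LPS 1 μg/mL for 18 h; total RNA SYBR Green real-time PCR, GAPDH-normalized, expressed relative to untreated cells set to 1; triplicate, repeated twice.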

[13] = biological target: T3, Peroxisome proliferator-activated receptor gamma (Homo sapiens); assay: Transactivation of PPARgamma in human THP1 cells assessed as decrease in LPS-induced IL6 mRNA expression at 10 uM preincubated for 3 hrs prior to LPS challenge measured after 18 hrs by RT-PCR analysis relative to untreated control; assay type: cell-based; conditions: THP-1; how it was run: as §4

`CCC1=C[C@@](CC)(C/C(=C\[C@H](O)CC)CC)OC1=O` was tested, and the Activity [1] was “inactive” and the Activity [2] was “inactive”.

In the case of `CCC1=C[C@@](CC)(C/C(=C\[C@@H](O)CC)CC)OC1=O`, the Activity [1] is reported as “inactive” and the Activity [2] is reported as “inactive”.

`CCC1=C[C@@](CC)(C[C@H](/C=C/[C@@H](C)O)CC)OC1=O` was tested, and the Activity [1] was “inactive” and the Activity [2] was “inactive”.

For `CCC1=C[C@@](CC)(C/C(=C/[C@@H](O)CC)CC)O/C1=C\C(=O)OC`, the Activity [1] was “inactive” and the Activity [2] was “inactive”.

With `CCCC[C@H](CC)C[C@]1(CC)C=C(CC)/C(=C/C(=O)OC)O1` the Activity [1] was “inactive”, the Activity [3] was “Active” and the Activity [2] was “inactive”.

In the case of `CCC1=C[C@@](CC)(C/C(=C/[C@@H](O)CC)CC)OC1=O`, the Activity [1] is reported as “inactive” and the Activity [2] is reported as “inactive”.

In the case of `CC[C@@H]1C[C@@]2(CC)O/C(=C\C(=O)OC)[C@@]3(CC)OO[C@H]([C@@H](C)O)[C@@H]1[C@@H]23`, the Activity [1] is reported as “inactive” and the Activity [2] is reported as “inactive”.

`CCCC[C@H](CC)C[C@]1(CC)C=C(CC)C(=O)O1` was tested, and the Activity [1] was “inactive” and the Activity [2] was “inactive”.

`CCC1=C[C@@](CC)(C[C@@H](CC)CCC(C)=O)OC1=O` was tested, and the Activity [4] was “inactive” and the Activity [5] was “inactive”.

With `CC/C=C/[C@H](CC)C[C@]1(CC)C=C(CC)C(=O)O1` the Activity [1] was “inactive” and the Activity [2] was “inactive”.

For `CCC1=C[C@@](CC)(C[C@H](/C=C/C(C)=O)CC)O/C1=C\C(=O)OC`, the Activity [4] was “Active”, the Activity [1] was “inactive” and the Activity [6] was “Active”. The Activity [7] was “Active”, the Activity [8] was “Dose-dependent effect” and the EC50 [9] was 5 µM. For the same molecule, the Activity [5] was “Active”, the Activity [10] was “Active” and the Activity [11] was “inactive”. The Activity [2] was “inactive”.

For `CCC1=C[C@@](CC)(C[C@H](/C=C/C(C)=O)CC)OC1=O`, the Activity [4] was “Active”, the Activity [1] was “inactive” and the Activity [6] was “Active”. The Activity [7] was “inactive”, the Activity [8] was “Dose-dependent effect” and the EC50 [9] was 2 µM. For the same molecule, the Activity [5] was “Active”, the Activity [11] was “Active” and the Activity [2] was “inactive”.

With `CCC1=C[C@@](CC)(C[C@@H](CC)CCC(C)=O)O/C1=C\C(=O)OC` the Activity [4] was “inactive” and the Activity [5] was “inactive”.

For `CC/C=C/[C@H](CC)C[C@]1(CC)C=C(CC)/C(=C/C(=O)OC)O1`, the Activity [1] was “inactive”, the Activity [3] was “Active” and the Activity [2] was “inactive”.

`CCC1=C[C@@](CC)(C[C@H](/C=C/[C@H](C)O)CC)O/C1=C\C(=O)OC` was tested, and the Activity [1] was “inactive”, the Activity [6] was “Active” and the Activity [7] was “Active”. The Activity [8] was “Dose-dependent effect”, the EC50 [9] was 10 µM and the Activity [12] was “Active”. For the same molecule, the Activity [5] was “Active”, the Activity [13] was “Active” and the Activity [11] was “Active”. For the same molecule, the Activity [2] was “inactive”.
